In brackets after ≈: the same amount, converted by molar mass. Activity calls are given as the source filed them. The rule behind the calls is not given here.
Legend:
Format in all cases: functional
[1] = Antioxidant activity assessed as ABTS radical scavenging activity at 100 ug/ml
Summary of the method: (§1)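 Test samples at 50, 100, 200 and 400 ug/ml were each mixed with 1 ml of freshly prepared ABTS radical cation solution, adjusted to absorbance 0.7–0.9 at 734 nm. Mixtures reacted 2 h in the dark, then absorbance was read at 734 nm against a blank. Scavenging % was taken as the absorbance decrease relative to ABTS solution without test sample.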

[2] = system: Radical scavenging activity; assay: Antioxidant activity assessed as DPPH radical scavenging activity at 50 ug/ml
Summary of the method: (§2)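 Each test sample was mixed with 1 ml DPPH in methanol, incubated at 37 °C for 30 min, and read spectrophotometrically at 517 nm with a blank reading. Scavenging % was expressed as the absorbance decrease at 517 nm relative to DPPH solution without test sample.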

[3] = system: Radical scavenging activity; assay: Antioxidant activity assessed as DPPH radical scavenging activity at 100 ug/ml; summary of the method: as §2
[4] = system: Radical scavenging activity; assay: Antioxidant activity assessed as DPPH radical scavenging activity at 200 ug/ml; summary of the method: as §2
[5] = Antioxidant activity assessed as ABTS radical scavenging activity at 50 ug/ml; summary of the method: as §1
Escherichia coli [6] = assay: microbe, parasite or virus in culture; details: ATCC 25922, 24 h, read-out: IZ
Klebsiella pneumoniae [7] = assay: microbe, parasite or virus in culture; details: ATCC 11298, 24 h
[8] = Antioxidant activity assessed as ABTS radical scavenging activity at 200 ug/ml; summary of the method: as §1
[9] = system: Radical scavenging activity; assay: Antioxidant activity assessed as DPPH radical scavenging activity at 400 ug/ml; summary of the method: as §2
Staphylococcus aureus [10] = assay: microbe, parasite or virus in culture; details: ATCC 9144, 24 h, read-out: IZ
Staphylococcus aureus [11] = assay: microbe, parasite or virus in culture; details: ATCC 9144, 24 h
Bacillus cereus [12] = assay: Antimicrobial activity against Bacillus cereus ATCC 11778 at 100 ug/ml after 24 hrs by paper disk diffusion method; details: ATCC 11778, 24 h, read-out: IZ
Escherichia coli [13] = assay: microbe, parasite or virus in culture; details: ATCC 25922, 24 h
Bacillus cereus [14] = assay: microbe, parasite or virus in culture; details: ATCC 11778, 24 h
[15] = Antioxidant activity assessed as ABTS radical scavenging activity at 400 ug/ml; summary of the method: as §1
[16] = Antioxidant activity assessed as ABTS radical scavenging activity; summary of the method: as §1
Klebsiella pneumoniae [17] = assay: microbe, parasite or virus in culture; details: ATCC 11298, 24 h, read-out: IZ
[18] = system: Radical scavenging activity; assay: Antioxidant activity assessed as DPPH radical scavenging activity; summary of the method: as §2
MCF7 = assay: Cytotoxicity against human MCF7 cells after 24 hrs by MTT assay; details: MCF7, 24 h
Summary of the method: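 Exponentially growing cells plated at 10⁴ cells/well and allowed to attach, then exposed to test compounds or doxorubicin (dissolved in 0.1% DMSO, diluted in medium; range 1–100) for 24 h; controls received medium with 0.1% DMSO. MTT (1 mg/ml) added for 4 h at 37 °C, formazan dissolved in DMSO, absorbance read at 540 nm; % cytotoxicity calculated from blank-corrected absorbances versus control.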

| SMILES | Activity ([1]; at 100 µg/mL) [%] | Activity ([2]; at 50 µg/mL) [%] | Activity ([3]; at 100 µg/mL) [%] | Activity ([4]; at 200 µg/mL) [%] | Activity ([5]; at 50 µg/mL) [%] | zone of inhibition at 100 µg/mL (Escherichia coli [6]) [mm] | MIC (Klebsiella pneumoniae [7]) [µg/mL] | Activity ([8]; at 200 µg/mL) [%] | Activity ([9]; at 400 µg/mL) [%] | zone of inhibition at 100 µg/mL (Staphylococcus aureus [10]) [mm] | MIC (Staphylococcus aureus [11]) [µg/mL] | zone of inhibition at 100 µg/mL (Bacillus cereus [12]) [mm] | MIC (Escherichia coli [13]) [µg/mL] | MIC (Bacillus cereus [14]) [µg/mL] | Activity ([15]; at 400 µg/mL) [%] | IC50 [16] [µg/mL] | zone of inhibition at 100 µg/mL (Klebsiella pneumoniae [17]) [mm] | IC50 [18] [µg/mL] | also measured |
| --- | --- | --- | --- | --- | --- | --- | --- | --- | --- | --- | --- | --- | --- | --- | --- | --- | --- | --- | --- |
| COc1ccc(C2C(C#N)=C(N)OC(c3c[nH]c4ccccc34)=C2C#N)cc1 (stereo not drawn) | 20 | 53.6 | 56.9 | 59.9 | 12.4 | 18 | 19.6 (≈ 53.2 µM) | 26.4 | 60.2 | 21 | 15.4 (≈ 41.8 µM) | 16 | 23.4 (≈ 63.5 µM) | 24.5 (≈ 66.5 µM) | 28.7 | 858.69 (≈ 2330 µM) | 19 | < 50 |  |
| N#CC1=C(N)OC(c2c[nH]c3ccccc23)=C(C#N)C1c1ccc(Cl)cc1 (stereo not drawn) |  |  |  |  |  | 19 | 17.5 (≈ 46.9 µM) |  |  | 23 | 13.4 (≈ 35.9 µM) | 18 | 21.5 (≈ 57.7 µM) | 19 (≈ 51 µM) |  |  | 18 |  | Activity [1]: inactive; Activity [2]: inactive; Activity [3]: inactive; Activity [4]: inactive; Activity [5]: inactive; Activity [8]: inactive; Activity [9]: inactive; Activity [15]: inactive; Activity [16]: inactive; Activity [18]: inactive |
| N#CC1=C(N)OC(c2c[nH]c3ccccc23)=C(C#N)C1c1ccc(F)cc1 (stereo not drawn) | 16.2 | 26.9 | 28.9 | 31.4 | 8.4 | 18 | 20.1 (≈ 56.4 µM) | 22.4 | 36.5 | 21 | 16.8 (≈ 47.1 µM) | 16 | 26.2 (≈ 73.5 µM) | 20.3 (≈ 57 µM) | 26.7 | 960 (≈ 2690 µM) | 17 | 901.11 (≈ 2530 µM) | GI50 (MCF7): 28 µM; LC50 (concentration killing 50% of cells) (MCF7): > 100 µM; TGI (MCF7): 52.4 µM |
| Cc1ccccc1C1C(C#N)=C(N)OC(c2c[nH]c3ccccc23)=C1C#N (stereo not drawn) | 17.2 | 25.8 | 27.4 | 28.3 | 10.4 | 16 | 27.2 (≈ 77.2 µM) | 21.4 | 32.5 | 16 | 25 (≈ 70.9 µM) | 15 | 26 (≈ 73.8 µM) | 27.8 (≈ 78.9 µM) | 25.7 | > 1000 | 15 | 1371.65 (≈ 3890 µM) |  |
| O=C(O)c1cn(C2CC2)c2cc(N3CCNCC3)c(F)cc2c1=O [CIPROFLOXACIN] |  |  |  |  |  | 27 | 0.1 (≈ 0.302 µM) |  |  | 26 | 0.2 (≈ 0.604 µM) | 25 |  | 0.3 (≈ 0.905 µM) |  |  | 26 |  |  |
| COc1cccc2c1C(=O)c1c(O)c3c(c(O)c1C2=O)C[C@@](O)(C(=O)CO)C[C@@H]3O[C@H]1C[C@H](N)[C@H](O)[C@H](C)O1 [DOXORUBICIN] |  |  |  |  |  |  |  |  |  |  |  |  |  |  |  |  |  |  | GI50 (MCF7): 0.02 µM; TGI (MCF7): 0.21 µM |
| O=C1O[C@H]([C@@H](O)CO)C(O)=C1O [ASCORBIC ACID] | 29.7 | 77.2 | 79.7 | 82.3 | 28.8 |  |  | 31.5 | 85.3 |  |  |  |  |  | 33.4 | 650 (≈ 3690 µM) |  | < 50 |  |
| N#CC1=C(N)OC(c2c[nH]c3ccccc23)=C(C#N)C1c1cccc(Br)c1 (stereo not drawn) |  |  |  |  |  | 14 | 26.3 (≈ 63 µM) |  |  | 16 | 27.5 (≈ 65.9 µM) | 14 | 30.2 (≈ 72.4 µM) | 24 (≈ 57.5 µM) |  |  | 14 |  | Activity [1]: inactive; Activity [2]: inactive; Activity [3]: inactive; Activity [4]: inactive; Activity [5]: inactive; Activity [8]: inactive; Activity [9]: inactive; Activity [15]: inactive; Activity [16]: inactive; Activity [18]: inactive |
| N#CC1=C(N)OC(c2c[nH]c3ccccc23)=C(C#N)C1c1ccccc1 (stereo not drawn) | 19.3 | 38 | 46 | 49.7 | 14.4 | 18 | 20.2 (≈ 59.7 µM) | 24.5 | 51.2 | 22 | 15.2 (≈ 44.9 µM) | 16 | 19.6 (≈ 57.9 µM) | 18.5 (≈ 54.7 µM) | 26.7 | 993.66 (≈ 2940 µM) | 18 | 308.2 (≈ 911 µM) |  |
| N#CC1=C(N)OC(c2c[nH]c3ccccc23)=C(C#N)C1c1cc(Br)c2c(c1)OCO2 (stereo not drawn) | 6.4 | 20.3 | 23.8 | 25.8 | 5.7 | 17 | 24.8 (≈ 53.8 µM) | 10 | 22.8 | 19 | 23.5 (≈ 50.9 µM) | 13 | 27.3 (≈ 59.2 µM) | 28.7 (≈ 62.2 µM) | 12.5 | > 1000 | 16 | 1779.24 (≈ 3860 µM) |  |
| N#CC1=C(N)OC(c2c[nH]c3ccccc23)=C(C#N)C1c1cccc([N+](=O)[O-])c1 (stereo not drawn) |  |  |  |  |  | 16 | 25.5 (≈ 66.5 µM) |  |  | 19 | 24 (≈ 62.6 µM) | 13 | 27.5 (≈ 71.7 µM) | 35.4 (≈ 92.3 µM) |  |  | 15 |  | Activity [1]: inactive; Activity [2]: inactive; Activity [3]: inactive; Activity [4]: inactive; Activity [5]: inactive; Activity [8]: inactive; Activity [9]: inactive; Activity [15]: inactive; Activity [16]: inactive; Activity [18]: inactive |
| N#CC1=C(N)OC(c2c[nH]c3ccccc23)=C(C#N)C1c1ccccc1Cl (stereo not drawn) | 10.4 | 27.9 | 34 | 39.6 | 8.5 | 21 | 16.1 (≈ 43.2 µM) | 14.5 | 45.7 | 24 | 12.4 (≈ 33.3 µM) | 17 | 16.5 (≈ 44.3 µM) | 16.4 (≈ 44 µM) | 21.4 | > 1000 | 20 | 467.49 (≈ 1250 µM) |  |
| Cc1ccc(C2C(C#N)=C(N)OC(c3c[nH]c4ccccc34)=C2C#N)cc1 (stereo not drawn) | 5.5 | 24.8 | 25.8 | 28.9 | 5.2 | 15 | 25.1 (≈ 71.2 µM) | 6.2 | 30.4 | 20 | 22.3 (≈ 63.3 µM) | 14 | 36.3 (≈ 103 µM) | 25.8 (≈ 73.2 µM) | 8.5 | > 1000 | 17 | 1590.74 (≈ 4510 µM) |  |
| CN(C)c1ccc(C2C(C#N)=C(N)OC(c3c[nH]c4ccccc34)=C2C#N)cc1 (stereo not drawn) | 18.5 | 72.1 | 73.1 | 74.6 | 14.4 | 17 | 25.2 (≈ 66.1 µM) | 20.5 | 75.7 | 18 | 23.8 (≈ 62.4 µM) | 15 | 26.7 (≈ 70 µM) | 25.6 (≈ 67.1 µM) | 26.7 | 900 (≈ 2360 µM) | 16 | < 50 |  |
| COc1cc(Br)c(C2C(C#N)=C(N)OC(c3c[nH]c4ccccc34)=C2C#N)cc1OC (stereo not drawn) | 20.5 | 51.7 | 53.8 | 57.3 | 18.5 | 16 | 33.4 (≈ 70 µM) | 24.2 | 64.4 | 20 | 21 (≈ 44 µM) | 14 | 29.5 (≈ 61.8 µM) | 24.5 (≈ 51.3 µM) | 26.7 | 880.3 (≈ 1840 µM) | 19 | < 50 |  |

Source: ChEMBL document CHEMBL1221298, “InCl3 mediated one-pot multicomponent synthesis, anti-microbial, antioxidant and anticancer evaluation of 3-pyranyl indole derivatives” (Bioorg Med Chem Lett, 2010)
